# Screening data deposited in PubChem by Broad Institute.
# CDK5 inh – inhibitors of human CDK5/p35 kinase, primary screen, biochemical, single concentration; Recombinant CDK5/p35, ADP-Glo luminescence, 60 min; 330,000 tested, 0.01% active; inhibition, % at 10 µM; AID 488839, 2010; Cyclin-dependent kinase 5 (Homo sapiens) + Cyclin-dependent kinase 5 activator 1 (Homo …;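 active means highest replicate inhibition of at least 50% and at least 75% of replicates reaching 50%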;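 further: plate controls were DMSO neutral control for no effect and GW8510 at 10 µM for full effect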
# dFosB act – activators of delta FosB homodimer, primary screen, biochemical, fluorescence polarization, TAMRA-CDK5 oligo, single point; Protein FosB (Mus musculus), P13346; purified delta FosB; percent of positive-control signal above neutral wells; activation, % at 25 µM; 340,000 tested, 0.99% active; AID 493131, 2011;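 active means mean activation above about 17%, with every replicate also reaching it, limit read from the data, passing the limit was not always enough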
# Target sequence (P13346 whole entry, looked up): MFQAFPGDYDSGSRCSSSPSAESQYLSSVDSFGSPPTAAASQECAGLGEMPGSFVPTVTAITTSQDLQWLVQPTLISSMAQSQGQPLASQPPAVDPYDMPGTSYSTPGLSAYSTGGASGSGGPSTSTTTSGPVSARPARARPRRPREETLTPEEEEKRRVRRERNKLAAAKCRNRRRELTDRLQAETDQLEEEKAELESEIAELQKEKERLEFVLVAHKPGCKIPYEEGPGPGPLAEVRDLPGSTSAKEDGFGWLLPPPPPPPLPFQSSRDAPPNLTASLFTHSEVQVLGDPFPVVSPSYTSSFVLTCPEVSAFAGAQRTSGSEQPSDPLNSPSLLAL
# CAL PDZ FP-1 – CAL PDZ peptide-binding inhibitors, primary screen, biochemical, fluorescence polarization, Cer-tagged CAL PDZ, HTS; inhibition, % at 20 µM; 330,000 tested, 0.02% active; purified CAL PDZ, TMR-peptide fluorescence polarization, 1 h; AID 504414, 2011; Golgi-associated PDZ and coiled-coil motif-containing protein (Homo sapiens), Q9HD26;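 active means highest replicate inhibition of at least 40%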;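 further: plate controls were DMSO neutral control wells for no effect and unlabeled competitor peptide control wells for full effect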
#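 Control set: unlabelled peptide and DMSO controls / Material: purified CerCALP PDZ construct / Timing: 1 h incubation at room temperature before polarization reading / Doses: 20 µM, one dose / Detection: fluorescence polarization (mP)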
# CAL PDZ FP-2 – untagged CAL PDZ binding inhibitors, primary screen, biochemical, fluorescence polarization, HTS. purified CAL PDZ, TMR-peptide fluorescence polarization, 1 h. inhibition, % at 24.9 µM. 300,000 tested, 0.92% active. AID 602252, 2012;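 active means mean inhibition of at least 30% with at least half of replicates also reaching 30%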;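 further: 0% = DMSO neutral control and 100% = excess unlabeled competitor peptide PRC23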
# Rtt109 Vps75 – inhibitors of C. albicans Rtt109/Vps75 HAT, primary screen, biochemical, ThioGlo CoA-SH fluorescence, plate reader. purified Rtt109/Vps75, 4 h. inhibition, % at 34.9 µM. AID 540336, 2011. Histone acetyltransferase RTT109 (Candida albicans (strain SC5314 / ATCC MYA-2876)), …. 330,000 tested, 0.16% active;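 active means inhibition of at least 50% in every replicate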
# DYRK1A inh – rat Dyrk1A kinase inhibitors, primary screen, biochemical, single point, plate reader | AID 504441, 2011 | Dual specificity tyrosine-phosphorylation-regulated kinase 1A (Rattus norvegicus), Q63470 | ADP-Glo luminescence, NFATc1 peptide | 310,000 tested, 0.43% active | inhibition, % at 12.5 µM; in the data active means inhibition above about 50%;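 further: plate controls were vehicle with enzyme for no effect and no enzyme for full effect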
# Dyrk1A artifact – ADP-Glo luciferase interference without Dyrk1A, dose response, artefact control for Dyrk1A inhibitor project, biochemical, luminescence, cherry-pick, set 02; shares compounds with DYRK1A inh; ADP-Glo luciferase artifact assay, no Dyrk1A; AC50, µM (titrated, usually from 12 µM), for the others: top-dose activity change, negative = inhibition; 1,300 tested, under 10 active; AID 588348, 2011;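 active means fitted half-maximal dose AC50 no more than ten times the top valid tested dose, with luminescence dropping as dose rises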
# * hit, by the source's call; . = no result shown. Hits are enriched below; roughly 2.2% of the tested compounds scored in any of these assays.
SMILES,CDK5 inh,dFosB act,CAL PDZ FP-1,CAL PDZ FP-2,Rtt109 Vps75,DYRK1A inh,Dyrk1A artifact
COC(=O)c1nn(-c2ccc3c(c2)OCO3)cc1O,1,-4,-2,.,0,69*,5%
COC(=O)c1ccc2c(c1O)C(=O)c1ccccc1C2=O,2,-5,0,-4,0,7,.
Cc1ccc(C(=O)N/C(=C\c2ccc(Cl)cc2)C(=O)NCC2CCCO2)cc1 (stereo not given),-1,-6,0,3,-19,-6,.
NC1=NC(=O)/C(=C\c2ccc(-c3ccc(Cl)cc3)o2)S1,2,2,1,-3,9,58*,7%
Cc1cc(C(=O)OCC(=O)N(C)c2ccccc2)c(C)o1,1,-1,-2,7,-5,-1,.
COC(=O)C1=C(C)N(CCCC(=O)O)C(=O)NC1c1ccc(Cl)cc1 (stereo not given),2,6,-1,-1,5,56*,7%
N#Cc1nc(-c2ccccc2Cl)oc1NCC1CCCO1 (stereo not given),0,-7,-6,.,8,60*,12%
O=C(N/N=C/c1cccc(OC(=O)c2cccc(Br)c2)c1)c1cccnc1,-1,11,-5,-5,-6,1,.
Nc1nc(CN2CCCCCC2)nc(Nc2ccccc2)n1,.,-4,0,-5,13,0,.
Cc1ccc(C)c(C(=O)COC(=O)c2cc([N+](=O)[O-])ccc2NCCO)c1,2,-6,-1,.,-8,0,.
Nc1c(N(Cc2ccco2)C(=O)COc2ccc(Cl)cc2)c(=O)[nH]c(=O)n1Cc1ccccc1,0,13,-1,1,-8,-1,.
CSC1=NSC2=NC(=O)/C(=C/c3coc4ccc(O)cc4c3=O)C(=N)N12,-1,-28,-4,-6,8,87*,12%
CCOc1ccccc1C(=O)NCC(=O)OCC(=O)N1C(C)CCCC1C (stereo not given),0,-4,0,-1,-10,-1,.
Oc1cccc2c(-c3nn[nH]n3)ccnc12,-4,1,-4,0,-12,70*,12%
Cc1cc(-c2nc(C)c(C(=O)NN)s2)no1,0,-11,-1,-8,7,7,.
O=C1c2ccccc2C(=O)c2c1ccc(O)c2O,3,-19,1,1,-5,60*,7%
O=C(/C=C/c1ccccc1Cl)N(Cc1ccccc1)C1CCS(=O)(=O)C1 (stereo not given),0,-8,-4,6,-6,5,.
Oc1ccc(-c2csc(-c3ccccc3)n2)cc1O,3,-7,-2,-9,17,55*,7%
COc1cccc(-c2sc3ccc(OC)cc3c2-c2ccc(OCCN3CCCC3)cc2)c1,-2,-8,-2,-8,4,19,.
CC1=NN(c2nc(-c3ccc(C)cc3)cs2)C(=O)C1N=Nc1ccc(C(N)=O)cc1 (stereo not given),1,-18,1,.,0,-5,.
CCOc1ccccc1C(=O)Nc1ccccc1C(N)=O,1,-4,-2,-2,-4,56*,9%
CCOC(=O)N1CCN(C(=O)c2cn(CC)c3ccc(S(=O)(=O)N4CCOCC4)cc3c2=O)CC1,.,-1,-2,1,8,.,.
O=[N+]([O-])c1cc([N+](=O)[O-])c2oc(-c3ccccc3)c(Br)c2c1O,4,-27,0,-4,-5,76*,9%
COc1ccc(OCCC(=O)NCCN2CCOCC2)cc1,0,-5,0,1,-6,-1,.
Cc1ccc2nc(NC(=O)CC3Oc4ccccc4NC3=O)sc2c1 (stereo not given),-2,3,-2,0,-2,-3,.
CCc1c(C(=O)NNC(=O)Nc2ccc3c(c2)OCO3)csc1C,0,2,-1,0,0,6,.
